Screening data (PubChem BioAssay)
OX1R antag-1: antagonists of human orexin 1 receptor (OX1R) | actives 1.8% (n = 330,000) | Orexin/Hypocretin receptor type 1 (Homo sapiens), O43613 | OX1R-expressing cells, FRET antagonist read-out | inhibition, % at 6.6 µM; in the data active means inhibition mostly above about 38%, no sharp cut-off; inactive means mostly below about 40%
Target sequence (O43613 whole entry, looked up): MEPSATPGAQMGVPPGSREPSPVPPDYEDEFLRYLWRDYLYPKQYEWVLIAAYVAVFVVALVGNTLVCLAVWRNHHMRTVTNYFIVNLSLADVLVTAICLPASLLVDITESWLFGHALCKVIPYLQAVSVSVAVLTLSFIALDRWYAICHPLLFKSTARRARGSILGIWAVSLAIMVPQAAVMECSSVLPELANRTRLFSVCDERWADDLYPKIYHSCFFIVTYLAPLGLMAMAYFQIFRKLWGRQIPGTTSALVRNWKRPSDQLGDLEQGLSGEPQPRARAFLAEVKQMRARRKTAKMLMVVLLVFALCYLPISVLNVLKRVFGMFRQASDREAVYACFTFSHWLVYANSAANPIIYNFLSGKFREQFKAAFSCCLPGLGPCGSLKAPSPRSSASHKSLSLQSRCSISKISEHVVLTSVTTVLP
OX1R antag-2: OX1R (HCRTR1) antagonists, primary screen, fluorescence, CHO/OX1R cells, Fluo-8 calcium, orexin A. actives 0.43% (n = 330,000). inhibition, % at 5 µM. AID 434989, 2010. Fluo-8 calcium fluorescence;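 active means inhibition above its plate's threshold, mean inhibition of all tested compounds on the plate plus 3 SD, cut at about 37% in these data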
CHO parental Ca: ATP-evoked calcium signal inhibitors, parental CHO, primary screen, counter-screen for OX1R antagonist project, cell-based, fluorescence, Fluo-8 calcium dye | actives 0.63% (n = 330,000) | AID 463079, 2010 | parental CHO-K1, ATP-induced calcium, Fluo-8 fluorescence | inhibition, % at 5.6 µM;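 active means inhibition above that plate's mean sample inhibition plus 3 SD, cut at about 26% in these data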
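test system = CHO parental line | reagent = ATP stimulus | measured by = intracellular calcium via Fluo-8 no-wash fluorescent dye | control set = ATP and no-ATP DMSO wells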
MPTP block: mitochondrial permeability transition pore inhibitors, primary screen, biochemical, isolated mouse mitochondria, absorbance; Ca2+ swelling absorbance, 30 min; inhibition, % at 10 µM; actives 1.4% (n = 360,000); AID 602449, 2012;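 active means inhibition of 50% or more, scaled per plate between neutral and stimulator controls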
GPR7 antagonist: GPR7 receptor antagonists, primary screen, cell-based, fluorescence, single concentration. inhibition, % at 4.4 µM. actives 1.1% (n = 290,000). GPR7-expressing cells, fluorescence antagonist assay. Neuropeptides B/W receptor type 1 (Homo sapiens), P48145. AID 1861, 2009; in the data active means inhibition above about 16%, passing the limit was not always enough;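 further: cells stimulated with the agonist NPW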
Rh123 counter: fluorescence retest of MPTP screen hits in isolated mitochondria, single concentration; membrane potential, Rhodamine 123 fluorescence; inhibition, % at 10 µM; actives 78% (n = 5,000); AID 624504, 2012; shares compounds with MPTP block; in the data active means inhibition above about 22%
MPTP abs DR: mitochondrial permeability transition pore inhibitors, dose response, biochemical, absorbance, uHTS hits. actives 58% (n = 780). shares compounds with MPTP block. AID 651561, 2012. isolated mitochondria swelling. IC50, µM; in the data active means IC50 below about 20 µM
MPTP cs DR: fluorescent counter-screen in isolated mitochondria, dose response, counter-screen for MPTP inhibitor project, biochemical, fluorescence, uHTS hits; shares compounds with MPTP block; isolated mitochondria counterscreen, fluorescence read-out; IC50, µM; actives 49% (n = 780); AID 651564, 2012; in the data active means IC50 below about 80 µM
Each line names hits and unclear results; the compound was inactive in the other large screens (follow-up assays come after a bar, where shown). Most compounds without a hit are left out; they make up all but 3.8% or so of the library.

CC(C)(C)Nc1ncnc2sc(-c3ccccc3)cc12	none
O=C1/C(=C/c2cccc(Br)c2)SC(=S)N1/N=C/c1cc([N+](=O)[O-])ccc1O	MPTP block 60.8 | Rh123 counter inactive | MPTP abs DR 15.3 | MPTP cs DR <2.5
O=c1[nH]cnc2c1ccn2C1OC(CO)C(O)C1O (configuration not stated)	none (no result: OX1R antag-1, OX1R antag-2, CHO parental Ca, GPR7 antagonist)
CC(=O)Nc1sc(C)c(C)c1C(=O)OCC(=O)N(CCC#N)c1cc(C)cc(C)c1	none (no result: OX1R antag-1, OX1R antag-2, CHO parental Ca, GPR7 antagonist)
O=C(Nc1ncccc1O)c1ccc2c(c1)OCCO2	none (no result: GPR7 antagonist)
Cc1cccc(-n2ncc3c2CCCC3NC(=O)c2ccncc2)c1C (configuration not stated)	MPTP block 86 (no result: OX1R antag-1, OX1R antag-2, CHO parental Ca, GPR7 antagonist) | Rh123 counter 90
CCC(C(=O)OCC(=O)Nc1cc(Cl)cc(Cl)c1)c1ccccc1 (configuration not stated)	MPTP block 82 | Rh123 counter 90
Cc1cccc(C)c1-n1nnnc1C(c1ccnc2ccccc12)N(CCN(C)C)Cc1ccccc1 (configuration not stated)	none (no result: OX1R antag-1, OX1R antag-2, CHO parental Ca, GPR7 antagonist)
CCc1ccccc1Nc1ccc(C(=O)O)cc1N	MPTP block 62 | Rh123 counter inactive | MPTP abs DR inactive | MPTP cs DR inactive
Cc1ccc(OCC(=O)Nc2cnn(CCCC(=O)O)c2)c([N+](=O)[O-])c1	none
Cc1cc(C)c(C#N)c(SCCS(=O)(=O)c2ccc(C(C)(C)C)cc2)n1	MPTP block 60.8 | Rh123 counter 20.4
CC(c1ccco1)N(C(=O)c1ccccc1NS(=O)(=O)c1cccc([N+](=O)[O-])c1)c1ccccn1 (configuration not stated)	OX1R antag-1 63, MPTP block 51 | Rh123 counter 78
CCc1ccc(OCC(=O)NC(NC(=S)Nc2ccccc2OC)C(Cl)(Cl)Cl)cc1 (configuration not stated)	MPTP block 92 | Rh123 counter 89
COc1ccc(NS(=O)(=O)c2ccc3c(c2)OCCO3)cc1OC	MPTP block 84.8 | Rh123 counter 85.8
CCOC(=O)c1c(NC(=O)CSc2nc3cc(Cl)ccc3s2)sc(C(C)=O)c1C	none (no result: MPTP block)
Cc1ccc(Nc2nc(OC(C(F)(F)F)C(F)(F)F)nc(N3CCOCC3)n2)cc1	MPTP block 71.7 | Rh123 counter inactive | MPTP abs DR inactive | MPTP cs DR inactive
O=C(c1ccc(=O)[nH]c1)N1CCN(S(=O)(=O)c2ccc(Cl)cc2)CC1	none
CN(c1ccccc1)S(=O)(=O)c1ccc(NC(=O)CC(=O)c2ccccc2)cc1	MPTP block 57 (no result: OX1R antag-1, OX1R antag-2, CHO parental Ca, GPR7 antagonist) | Rh123 counter 93
COc1ccccc1NC(=O)c1c(Nc2ccccc2F)sc(C(=O)Nc2cccc(Cl)c2)c1N	CHO parental Ca 42, MPTP block 78 | Rh123 counter 46
Cc1ccc2nc(C(C)(C)C)c(Cc3ccccc3C(F)(F)F)n2c1	none (no result: OX1R antag-1, OX1R antag-2, CHO parental Ca, GPR7 antagonist)
CCC(=O)CCC(=O)c1ccc2ccccc2c1	none
Cc1cc(N/N=C/c2ccc(N(C)C)cc2)nc(NCc2ccccc2)n1	MPTP block 59.6 | Rh123 counter 55.8
COc1cc(Cl)c(NS(=O)(=O)c2cc3[nH]c(=O)c(=O)[nH]c3cc2C)c(OC)c1	none
COc1ccc(CCNC(=O)c2oc3ccccc3c2C)cc1	none (no result: GPR7 antagonist)
CCOC(=O)c1ccc(N2CCN(c3ccc(F)cc3)CC2)c(NC(=O)Nc2cccc(OC)c2)c1	MPTP block 92 | Rh123 counter 84
CCOC(=O)c1ccc(S(=O)(=O)Nc2ccc3cn[nH]c3c2)cc1	MPTP block 55 | Rh123 counter 39
